ChEMBL document CHEMBL4350958, “Rational Design of Short Peptide Variants by Using Kunitzin-RE, an Amphibian-Derived Bioactivity Peptide, for Acquired Potent Broad-Spectrum Antimicrobial and Improved Therapeutic Potential of Commensalism Coinfection of Pathogens” (J Med Chem, 2019)
≈ marks a conversion by molar mass, not a printed value. Calls of active or inactive are those of the source. The calls are words filed in the database; no cut-off is given here.

Legend:
Candida albicans [1] = assay: Antifungal activity against Candida albicans cgmcc2.2086 infected in C57BL/6 mouse model of keratitis assessed as reduction in fungal colonies in eyeballs at 1 mg/ml administered as topical eye drop every 5 mins for first 4 hrs and every 30 mins for next 7 hrs measured post-last dose by agar plate method relative to control; format: functional; parameters: scale not given: the % may be the effect or the level left
Candida albicans [2] = assay: Fungicidal activity against Candida albicans cgmcc2.2086 incubated for 48 hrs followed by replating on YM agar plate and measured after 48 hrs; format: functional
How it was run: (§1)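 Yeast diluted in MOPS-buffered RPMI 1640 to (0.5–1) × 10^3 CFU/mL (CLSI M27-A2, modified) and mixed 1:1 with peptide serially diluted in 0.2% BSA. After 48 h at 28 °C, 50 μL per well was plated on YM agar and incubated 48 h at 28 °C. MFC taken as the lowest concentration killing ≥99.9% of cells. Three or more independent experiments, triplicate wells.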

Candida parapsilosis [3] = assay: Fungicidal activity against Candida parapsilosis cgmcc2.3989 incubated for 48 hrs followed by replating on YM agar plate and measured after 48 hrs; format: functional; how it was run: as §1
Candida albicans [4] = assay: (§2) Antifungal activity against Candida albicans cgmcc2.2086 infected in C57BL/6 mouse model of keratitis assessed as reduction in clinical score at 1 mg/ml administered as topical eye drop every 5 mins for first 4 hrs and every 30 mins for next 7 hrs measured post-last dose; format: functional, organism-based
Candida tropicalis [5] = assay: Antifungal activity against Candida tropicalis cgmcc2.1975 measured after 48 hrs by broth microdilution method; format: functional; settings: cgmcc2.1975, 48 h
How it was run: (§3)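 Modified CLSI M27-A2 microdilution. Yeast colonies were diluted in MOPS-buffered RPMI 1640 to a final (0.5–1) × 10^3 CFU mL−1 and mixed with an equal volume of peptide serially diluted in 0.2% BSA. After 48 h at 28 °C, MIC was read at A492 as the lowest concentration inhibiting 95% of growth. At least three independent experiments, each with three technical replicates.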

Candida albicans [6] = assay: as §2, with “fungal hyphae infiltration into corneal stroma” for “clinical score”, “dose by periodic acid schiff staining-based histological analysis” for “dose”; format: functional, organism-based
Candida albicans [7] = assay: Antifungal activity against Candida albicans cgmcc2.2086 infected in C57BL/6 mouse model of keratitis assessed as appearance of transparent corneas at 1 mg/ml administered as topical eye drop every 5 mins for first 4 hrs and every 30 mins for next 7 hrs measured post-last dose; format: functional, organism-based
Candida albicans [8] = assay: Antifungal activity against Candida albicans cgmcc2.2086 measured after 48 hrs by broth microdilution method; format: functional; settings: cgmcc2.2086, 48 h; how it was run: as §3
Candida albicans [9] = assay: Antifungal activity against Candida albicans cgmcc2.2086 infected in C57BL/6 mouse model of keratitis assessed as appearance of transparent irises at 1 mg/ml administered as topical eye drop every 5 mins for first 4 hrs and every 30 mins for next 7 hrs measured post-last dose; format: functional, organism-based
Candida parapsilosis [10] = assay: Antifungal activity against Candida parapsilosis cgmcc2.3989 measured after 48 hrs by broth microdilution method; format: functional; settings: Lodderomyces parapsilosis, cgmcc2.3989, 48 h; how it was run: as §3
Candida albicans [11] = assay: as §2, with “fungal hyphae extention into corneal stroma” for “clinical score”, “dose by periodic acid schiff staining-based histological analysis” for “dose”; format: functional, organism-based
Candida tropicalis [12] = assay: Fungicidal activity against Candida tropicalis cgmcc2.1975 incubated for 48 hrs followed by replating on YM agar plate and measured after 48 hrs; format: functional; how it was run: as §1

How did the Activity (Candida albicans [1]) turn out when `C[C@@H]1[C@H](O)[C@@H](C)/C=C/C=C/C=C/C=C/C=C/C=C/C=C/[C@H](O[C@@H]2O[C@H](C)[C@@H](O)[C@H](N)[C@@H]2O)C[C@@H]2O[C@](O)(C[C@@H](O)C[C@@H](O)[C@H](O)CC[C@@H](O)C[C@@H](O)CC(=O)O[C@H]1C)C[C@H](O)[C@H]2C(=O)O` [AMPHOTERICIN B] was run?
The Activity was “<=80%”.

What about the “MFC<=99.9” value (Candida albicans [2]) of the same molecule?
The value was 2 µM (≈ 1.85 µg/mL).

What about the “MFC<=99.9” value (Candida parapsilosis [3]) of the same molecule?
The value was 4 µM (≈ 3.7 µg/mL).

What about the Activity (Candida albicans [4]) of the same molecule?
The Activity was “Active”.

What about the MIC95 (Candida tropicalis [5]) of the same molecule?
The MIC95 was 1 µM (≈ 0.924 µg/mL).

What about the Activity (Candida albicans [6]) of the same molecule?
Its Activity is “Active”.

And the Activity (Candida albicans [7])?
The Activity was “Active”.

And the MIC95 (Candida albicans [8])?
The MIC95 was 1 µM (≈ 0.924 µg/mL).

And the Activity (Candida albicans [9])?
The Activity was “Active”.

And the MIC95 (Candida parapsilosis [10])?
Its MIC95 is 2 µM (≈ 1.85 µg/mL).

What about the Activity (Candida albicans [11]) of the same molecule?
The Activity was “Active”.

What about the “MFC<=99.9” value (Candida tropicalis [12]) of the same molecule?
Its value is 2 µM (≈ 1.85 µg/mL).
